Data published in ChEMBL document CHEMBL1806369, “Carbonic anhydrase I and II activation with mono- and dihalogenated histamine derivatives” (Bioorg Med Chem Lett, 2011).

Experiments:
[1] = molecular target: Carbonic anhydrase 1 (Homo sapiens) (UniProt P00915); test: Activation of human cytosolic carbonic anhydrase 1 preincubated for 15 mins by stopped-flow CO2 hydration assay
Outline: (§1)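 Initial velocity taken from at least six traces of the first 5–10% of reaction per activator, with uncatalyzed rates measured identically and subtracted. Activator stocks 10 mM in distilled-deionized water, diluted with water down to 0.1 nM. Enzyme and activator preincubated 15 min at room temperature before assay.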

[2] = molecular target: Carbonic anhydrase 2 (Homo sapiens) (UniProt P00918); test: Activation of human cytosolic carbonic anhydrase 2 preincubated for 15 mins by stopped-flow CO2 hydration assay; outline: as §1

Carbonic anhydrase 1 (Homo sapiens), sequence (P00915 2-261 limits assumed): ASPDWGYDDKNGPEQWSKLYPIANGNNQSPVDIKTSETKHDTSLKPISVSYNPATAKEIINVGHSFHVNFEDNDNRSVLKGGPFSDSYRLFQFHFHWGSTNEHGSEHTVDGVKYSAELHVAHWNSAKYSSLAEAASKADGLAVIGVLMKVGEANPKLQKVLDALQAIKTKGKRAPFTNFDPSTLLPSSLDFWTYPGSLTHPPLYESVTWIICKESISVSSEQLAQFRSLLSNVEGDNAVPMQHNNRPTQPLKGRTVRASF

SMILES | KA [1] | KA [2]
CC(C)(C)OC(=O)NCCc1nc(I)[nH]c1I | 29.3 µM | 13.6 µM
CC(C)(C)OC(=O)NCCc1nc[nH]c1Cl | 16.5 µM | 24.8 µM
CC(C)(C)OC(=O)NCCc1nc[nH]c1Br | 13.3 µM | 28.5 µM
CC(C)(C)OC(=O)NCCc1nc(Br)[nH]c1Br | 7.1 µM | 44.5 µM
NCCc1nc[nH]c1I | 0.0007 µM | 0.001 µM
NCCc1nc[nH]c1Cl | 0.018 µM | 0.032 µM
NCCc1nc(Cl)[nH]c1Cl | 0.021 µM | 0.115 µM
NCCc1nc(Br)[nH]c1Br | 0.015 µM | 0.096 µM
CC(C)(C)OC(=O)NCCc1nc(Cl)[nH]c1Cl | 5.4 µM | 50.2 µM
NCCc1nc(I)[nH]c1I | 0.0009 µM | 0.065 µM
NCCc1nc[nH]c1Br | 0.012 µM | 0.008 µM
CC(C)(C)OC(=O)NCCc1nc[nH]c1I | 12.1 µM | 36.7 µM
